The record followed here is ChEMBL document CHEMBL3091393, “Antioxidant activities of 5-hydroxyoxindole and its 3-hydroxy-3-phenacyl derivatives: the suppression of lipid peroxidation and intracellular oxidative stress” (Bioorg Med Chem, 2013).

Activity calls are given as the source filed them. No cut-off for these calls is given here.

As a reminder, the IC50 is the midpoint of a concentration-inhibition curve. A higher IC50 goes with weaker potency in that assay.

The subject of data set [1] is HL-60. Nature of the data set: Cytotoxicity against human HL60 cells assessed as reduction of cell viability at 100 uM after 24 hrs by trypan blue dye exclusion test. The settings on record: hl-60, 24 h. It counts as cell-based. The method, boiled down: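 HL60 cells at 1.0 × 10⁶/well exposed to compound (100 μM, 1% DMSO final) for 24 h at 37 °C, 5% CO2. Cells pelleted and resuspended in PBS(−). Viable cells counted by trypan blue exclusion on an automated counter.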

The subject of data set [2] is Radical scavenging activity. As to the kind of experiment: Antioxidant activity assessed as DPPH free radical scavenging activity by spectroscopic analysis. It counts as functional. Background: DPPH is a stable violet radical that fades when it is reduced.
For a further data set, the system named is Liver microsome. As to the kind of experiment: Antioxidant activity against tert-butylhydroperoxide-induced lipid peroxidation in rat liver microsomes after 20 mins by TBARS method. In kind it is functional. The essentials: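 Kept on ice, then peroxidation started with tert-butylhydroperoxide (1 mM) and run 37 °C, 20 min. Stopped with BHT, then TCA/TBA at 85 °C for 20 min. TBARS read as A535−A600. IC50 is the mean of 3 independent trials.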
(In general: Liver microsomes are a subcellular fraction often used to study metabolism.)

In data set [3] the test system is HL-60. As to the kind of experiment: Antioxidant activity in human HL60 cells assessed as reduction of H2O2-induced intracellular oxidative stress at 10 uM after 1 hr using DCFH-DA by FACS analysis. It counts as functional, cell-based. The essentials: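 HL60 cells (RPMI-1640, 5% heat-inactivated FBS, 37 °C, 5% CO2) at 1.0 × 10⁶/well loaded with DCFH-DA (10 μM, 15 min), washed, then pretreated 1 h with compound (10 μM, 1% DMSO final). H2O2 (200 μM) added for 1 h; water for controls. Fluorescence (ex 488/em 530 nm) measured by flow cytometry on about 10,000 cells per sample.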
(Flow cytometry measures light scatter and fluorescence of single cells or particles in a stream.)

Data set [4] in a line: Octanol-water partition coefficient, logKOW of the compound. In kind it is physicochemical. The settings on record: read-out: log KOW.

Take `COc1ccc(C(=O)CC2(O)C(=O)Nc3ccc(O)cc32)cc1` (stereo not given): the Activity result in the data set with HL-60 [1] is “Non-toxic”; in data set [2] it was 1.5 ×10³ /M/s. Also, inhibition in the data set on Liver microsome was half-maximal at 225 µM (IC50). In the data set with HL-60 [3], the result was Active. Moreover, in data set [4], the logP came to 1.74.
On the same counts, the results for `N#Cc1ccc(C(=O)CC2(O)C(=O)Nc3ccc(O)cc32)cc1` (stereo not given) are “Toxic”, 1.7 ×10³ /M/s, 150 µM, “Active” and 1.91.
For `Oc1nc(O)c2nc(O)[nH]c2n1` [URIC ACID], the Activity in data set [2] came to 0.63 ×10³ /M/s. In the data set on Liver microsome, this compound returned an IC50 greater than 300 µM. Further, the outcome with HL-60 [3] was inactive.
`O=C(CC1(O)C(=O)Nc2ccc(O)cc21)c1ccc([N+](=O)[O-])cc1` (stereo not given): the Activity in data set [2] amounted to 2.5 ×10³ /M/s. 40 µM corresponded to half-maximal inhibition in the data set with Liver microsome (IC50). The result in the data set with HL-60 [3] was Active. The logP in data set [4] is 1.85.
Consider `O=C(CC1(O)C(=O)Nc2ccc(O)cc21)c1ccccc1` (stereo not given), for which the Activity result is “Non-toxic” in the data set on HL-60 [1] and 1.9 ×10³ /M/s in data set [2]. The IC50 in the data set with Liver microsome was determined as 240 µM. The outcome with HL-60 [3] was Active. Also, in data set [4], the logP stood at 1.07.
As for `O=C(CC1(O)C(=O)Nc2ccc(O)cc21)c1ccc(I)cc1` (stereo not given), in data set [2], the Activity was found to be 2.2 ×10³ /M/s. This compound also returned an IC50 in the data set with Liver microsome of 55 µM. In addition, in the data set with HL-60 [3], the result was Active. Further, the logP in data set [4] is 2.81.
`O=C(CC1(O)C(=O)Nc2ccc(O)cc21)c1ccc(C(F)(F)F)cc1` (stereo not given): the Activity in data set [2] came to 1.6 ×10³ /M/s. This compound also gave an IC50 in the data set on Liver microsome of 80 µM. Further, in the data set on HL-60 [3], the outcome was Active. In addition, in data set [4], the logP was 2.89.
For `Cc1ccc(C(=O)CC2(O)C(=O)Nc3ccc(O)cc32)cc1` (stereo not given), the Activity entry was “Non-toxic” in the data set with HL-60 [1] and 1.8 ×10³ /M/s in data set [2]. This compound yielded an IC50 with Liver microsome of 160 µM. Also, the outcome with HL-60 [3] was Active. The logP in data set [4] is 2.2.
For `O=C(CC1(O)C(=O)Nc2ccc(O)cc21)c1ccc(Cl)cc1` (stereo not given), in that order: “Toxic”, 2.4 ×10³ /M/s, 120 µM, “Active” and 2.45.
For `O=C(CC1(O)C(=O)Nc2ccc(O)cc21)c1ccc(F)cc1` (stereo not given), in that order: “Toxic”, 1.5 ×10³ /M/s, 95 µM, “Active” and 1.93.
On to `O=C(CC1(O)C(=O)Nc2ccc(O)cc21)c1ccc(Br)cc1` (stereo not given), for which the Activity entry in the data set with HL-60 [1] was “Toxic”; in data set [2] it was 1.2 ×10³ /M/s. For the same compound, in the data set with Liver microsome, the IC50 is 75 µM. Moreover, the result in the data set with HL-60 [3] was Active. In addition, the logP in data set [4] came to 2.55.
On to `O=C1Cc2cc(O)ccc2N1`, for which the Activity entry was “Non-toxic” in the data set with HL-60 [1] and 9.2 ×10³ /M/s in data set [2]. Also, in the data set on Liver microsome, the midpoint of inhibition, the IC50, lay at 300 µM. The outcome in the data set on HL-60 [3] was Active. Moreover, the logP in data set [4] was 0.7.
For `CC(=O)CC1(O)C(=O)Nc2ccc(O)cc21` (stereo not given), in that order: “Non-toxic”, 0.74 ×10³ /M/s, greater than 300 µM, “inactive” and 0.44.
